ChEMBL document CHEMBL1124860, “Purine derivatives as competitive inhibitors of human erythrocyte membrane phosphatidylinositol 4-kinase” (J Med Chem, 1990)

Experiments:
[1] = target: T1, Phosphatidylinositol 4-kinase, PI4K (Homo sapiens, UniProt Q9BTU6+Q8TCG2+Q9UBF8+P42356); type: protein assay
[2] = target: T1, Phosphatidylinositol 4-kinase, PI4K; assay: Binding affinity (Ki) against human phosphatidylinositol 4-kinase; type: protein assay
Summary of the method: (§1)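 Human erythrocyte plasma membranes (0.36 mg protein) were incubated with PI (0.12 mM, [2-3H]PI tracer), ATP at 100 µM, ouabain, vanadate, DTT, 0.6% Triton X-100, MgCl2, EGTA, KCl/NaCl and HEPES pH 7.4 for 10 min at 30 °C. Lipids were extracted and deacylated, and the aqueous phase collected. Compounds were screened at 500 µM, then IC50 fitted from single dose-response curves. Ki = IC50/(1+[S]/Km), with ATP Km 221.5 µM.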

[3] = Vmax value was determined; type: ADME
CCn1cnc2c(N)ncnc21 = assay: (§2) Inhibition of Phosphatidylinositol 4-kinase at the ATP binding site; type: protein assay; settings: Homo sapiens
Summary of the method: as §1

Nc1[nH]cnc2ncnc1-2 = assay: as §2; type: protein assay; settings: Homo sapiens
Summary of the method: as §1

Nc1ncnc2c1ncn2C1CCCO1 = assay: as §2; type: protein assay; settings: Homo sapiens
Summary of the method: as §1

[4] = tested on: Nc1ncnc2c1ncn2[C@@H]1O[C@H](CO)[C@@H](O)[C@H]1O; assay: as §2; type: protein assay; settings: Homo sapiens
Summary of the method: as §1

[5] = tested on: c1ccc(CNc2ncnc3[nH]cnc23)cc1; assay: as §2; type: protein assay; settings: Homo sapiens
Summary of the method: as §1

| Compound | IC50 [1] [µM] | Ki [2] [µM] | further results |
| --- | --- | --- | --- |
| Nc1ncnc2c1nc(-c1ccccc1)n2-c1ccccc1 | 16.4 | 11 | – |
| Nc1ncnc2c1ncn2C12CC3CC(CC(C3)C1)C2 | 6 | 4.1 | – |
| CC(C)(C)n1cnc2c(N)ncnc21 | 10.2 | 6.9 | – |
| Nc1[nH]cnc2nc(-c3cccc4ccccc34)nc1-2 | 129.8 | 89.5 | – |
| COc1cccc(-n2cnc3c(N)ncnc32)c1 | 22.9 | 15.8 | – |
| CCCCCc1nc2[nH]cnc(N)c-2n1 | 68.9 | 47.5 | – |
| CC(C)(C)Cn1cnc2c(N)ncnc21 | 12.8 | 9 | – |
| Nc1ncnc2scnc12 | 116.9 | 80.6 | – |
| CC1(C)O[C@@H]2[C@H](O1)[C@@H](CO)O[C@H]2n1cnc2c(N)ncnc21 | 12.1 | 8.4 | – |
| Nc1ncnc2c1ncn2-c1cccnc1 | 46.2 | 31.8 | – |
| Nc1ncnc2c1ncn2-c1cccc2ccccc12 | 78.8 | 54.4 | – |
| Cn1c(-c2ccccc2)nc2c(N)ncnc21 | 34.9 | 24.1 | – |
| Nc1ncnc2c1ncn2-c1cccc(F)c1 | 25.6 | 17.9 | – |
| CCCCCc1nc2c(N)ncnc2n1-c1ccccc1 | 51.9 | 35.8 | – |
| Nc1ncnc2c1ncn2-c1ccc(Cl)cc1 | 41.1 | 28.2 | – |
| Cc1ccccc1-n1cnc2c(N)ncnc21 | 23.6 | 16.5 | – |
| Cn1ncc2c(N)ncnc21 | 82.5 | 56.8 | – |
| Nc1ncnc2c1ncn2C1CCCC1 | 8.7 | 6 | – |
| COc1ccc(-n2cnc3c(N)ncnc32)cc1 | 21.9 | 15.2 | – |
| CCCCCc1nc2c(N)ncnc2n1CCCCC | 126.5 | – | – |
| Nc1ncnc2c1ncn2C1CCCCCC1 | 7.2 | 5 | – |
| Nc1ncnc2cc3ccccc3cc12 | 33 | 22.7 | – |
| Nc1nc2ncnc-2c[nH]1 [2-AMINOPURINE] | 341.6 | 235.4 | – |
| CCn1cnc2c(N)ncnc21 | 32.4 | 25.5 | Vmax [3]: 20800 c.p.m. |
| Nc1ncnc2c1ncn2-c1ccccc1F | 11.9 | 8.3 | – |
| Nc1ncnc2c1cnn2-c1ccccc1 | 16.1 | 11 | – |
| Nc1ncnc2c1ncn2C1CCCO1 (stereo not drawn) | 28.2 | 21.2 | Vmax [3]: 25800 c.p.m. |

| Compound | IC50 [1] [µM] | Ki [2] [µM] | further results |
| --- | --- | --- | --- |
| Cl.Nc1ncnc2nc(Br)[nH]c12 | 215.3 | 148.4 | – |
| Nc1[nH]cnc2nc(-c3ccccn3)nc1-2 | 75.6 | 52.3 | – |
| CCC(CC)(CC)n1cnc2c(N)ncnc21 | 134.1 | 93.7 | – |
| Nc1ncnc2c1ncn2-c1ccccc1 | 15.4 | 10.3 | – |
| c1ccc(CNc2ncnc3nc[nH]c23)cc1 [6-BENZYLAMINOPURINE] | 240.4 | 199 | Vmax [3]: 25800 c.p.m. |
| Nc1ncnc2[nH]c(-c3ccccc3)nc12 | 48.8 | 33.6 | – |
| Phosphatidylinositol 4-kinase, PI4K (Homo sapiens) (from UniProt Q9BTU6+Q8TCG2+Q9UBF8+P42356) | – | – | Km (CCn1cnc2c(N)ncnc21): 257 µM; Km (Nc1[nH]cnc2ncnc1-2): 297 µM; Km (Nc1ncnc2c1ncn2C1CCCO1): 262 µM; Km [4]: 179 µM; Km [5]: 239 µM |
| Cc1nc2c(N)ncnc2n1-c1ccccc1 | 16.4 | 11 | – |
| Nc1ncnc2c1ncn2[C@@H]1O[C@H](CO)[C@@H](O)[C@H]1O [ADENOSINE] | 30.3 | 19.2 | Vmax [3]: 31400 c.p.m. |
| Cl.Nc1[nH]cnc2nc(NCc3ccccc3)nc1-2 | 133 | 91.7 | – |
| Nc1ncnc2c1nc1n2CCCC1 | 52.4 | 35.8 | – |
| Nc1ncnc2c1ncn2Cc1ccccc1 [9-BENZYL-9H-ADENINE] | 84.4 | 57.9 | – |
| CC(C)n1cnc2c(N)ncnc21 | 14.9 | 10.3 | – |
| CC(C)(C)c1ccc(-n2cnc3c(N)ncnc32)cc1 | 46.1 | 31.7 | – |
| Nc1ncnc2[nH]ncc12 | 144.9 | 99.9 | – |
| Cc1nc2[nH]cnc(N)c-2n1 | 195.4 | 134.3 | – |
| Nc1ncnc2c1ncn2[C@@H]1O[C@H](COP(=O)(O)OP(=O)(O)O)[C@@H](O)[C@H]1O [ADENOSINE DIPHOSPHATE] | 145.3 | 100.1 | – |
| Nc1ncnc2c1ncn2C1CCCCC1 | 6 | 3.7 | – |
| Nc1ncnc2ccccc12 [4-AMINOQUINAZOLINE] | 91.7 | 63.4 | – |
| Nc1ncnc2c1ncn2C1O[C@H](CI)[C@@H](O)[C@H]1O (stereo partly drawn) | 23.1 | 15.9 | – |
| Cn1cnc2c(N)ncnc21 | 161 | 110.9 | – |
| Cl.Nc1ncnc2nc[nH]c12 | 182.6 | 85.8 | Vmax [3]: 22800 c.p.m. |
| Nc1nc(N)c2[nH]c(-c3ccccc3)nc2n1 | 199.5 | 137.7 | – |
| Nc1nc(N)c2nc[nH]c2n1.O=S(=O)(O)O | 146.8 | 101.2 | – |
| CC1(n2cnc3c(N)ncnc32)CCCCC1 | 7.2 | 5 | – |
| CN(C)c1ncnc2nc[nH]c12 [DIMETHYLADENINE] | 218 | 150.2 | – |
